# According to PMC8599380 (European Journal of Drug Metabolism and Pharmacokinetics, 2021):
# Where two headings read alike, the source gives them in different places.
# Experiments:
# [1] = Population pharmacokinetic model; type: in vivo, human
# How it was run: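 Patients dosed orally three or four times weekly; 28-day cycles of 3 weeks dosing then 7 days off. Plasma sampled pre-dose to 24 h on day 1, 5 and/or 19 (882 concentrations). FOCE-I estimation; lag-time and transit absorption models tested; exponential IIV; additive residual error on log data. Median-normalized power covariate models; forward P<0.05, backward P 0.01; bootstrap evaluation.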
# [2] = cited from earlier work
# [3] = cited from earlier work; remark: listed apart in the source
# [4] = mouse plasma; cited from earlier work
# [5] = tested on: patients with hematologic and solid tumor malignancies; details: cited from earlier work
# [6] = oral flat dose, preliminary phase 1 data
structure (smiles),measurement,setting,value
CC(C)[C@H](C(=O)Nc1ccc(C(=O)NO)cc1)c1ccccc1 [REC-2282],variability in dose-normalized AUC,"[1]; 55 patients, 20 mg to 80 mg",24.1%
same,variability in dose-normalized Cmax,"[1]; 55 patients, 20 mg to 80 mg",29.6%
same,dose proportionality of pharmacokinetics,[1]; flat doses 20 mg to 80 mg,dose-proportional
same,oral bioavailability,"[2]; mice, preclinical, ref unpublished data",26%
same,dose recovered in urine,[2]; mouse urine,1.4%
same,dose recovered in urine,[3]; rat urine,5%
same,oral bioavailability,"[3]; rats, preclinical, ref unpublished data",100%
same,bound to plasma proteins,[4],96%
same,clinical response,[5]; 27 patients enrolled,minimal response to progressive disease
same,most common adverse event,[5]; 27 patients enrolled,dose-dependent cytopenias
same,observed dose-limiting toxicities,[5],"grade 4 thrombocytopenia, febrile neutropenia and grade 3 neutropenia with infection and grade 4 psychosis"
same,coefficient of variation (CV) in apparent oral clearance among dose levels,[5]; [6],36 to 76%
same,coefficient of variation (CV) in peak concentrations among dose levels,[5]; [6],24–66%
same,median progression-free survival,[5]; patients with NF2 and meningiomas,9.1 months
same,median progression-free survival,[5]; solid tumors,3.6 months
